Our source for the IC50 and Activity values is ChEMBL document CHEMBL4138245, “Design and synthesis of novel quinacrine-[1,3]-thiazinan-4-one hybrids for their anti-breast cancer activity” (Eur J Med Chem, 2018).

The source made the active and inactive calls. The calls are words filed in the database; no cut-off is given here.

Test [1] has as its system MDA-MB-468. Put plainly: Antiproliferative activity against human MDA-MB-468 cells after 48 hrs by SRB assay. It counts as functional, cell-based. To be noted: MDA-MB-468, 48 h. Summed up: (§1)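 SRB assay: 5,000-10,000 cells/well plated, 24 h at 37 °C/5% CO2 before drug; seven concentrations from 100 μM down (two- to ten-fold serial dilutions, DMSO ≤0.1% final) for 48 h; TCA fixation (10% final, 60 min, 4 °C), 0.4% SRB in 1% acetic acid, solubilized in 10 mM Tris base, absorbance 515-564 nm; growth = (Ti−Tz)/(C−Tz)×100; IC50 from sigmoidal variable-slope fit; triplicates, ≥2 independent experiments.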

The subject of test [2] is 184B5. Put plainly: Antiproliferative activity against human 184B5 cells after 48 hrs by SRB assay. To be noted: 184B5, 48 h. In kind it is cell-based. Summed up: as §1
Test [3] concerns MDA-MB-231. Put plainly: Antiproliferative activity against human MDA-MB-231 cells after 48 hrs by SRB assay. To be noted: MDA-MB-231, 48 h. It counts as functional, cell-based. Summed up:
as §1

The subject of test [4] is MCF7. Nature of the test: Antiproliferative activity against human MCF7 cells after 48 hrs by SRB assay. In kind it is functional, cell-based. To be noted: MCF7, 48 h. Summed up: as §1
The subject of test [5] is MCF7. Put plainly: Anticlonogenic activity against human MCF7 cells at 0.39 to 1.5 uM after 12 hrs by crystal violet staining based assay. It counts as functional, cell-based. Summed up: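 Clonogenic assay: 1000 cells/well seeded, treated after overnight attachment for 12 h, then medium replaced and cells grown until control colonies were large enough; colonies stained with crystal violet.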

For `COc1ccc2nc3cc(Cl)ccc3c(NCCCN3C(=O)CCSC3C3CCCCC3)c2c1` (configuration not stated), the IC50 in test [1] was determined as 5.25 µM; in test [2], 7.71 µM; in test [3], 5.85 µM; in test [4] it was 5.05 µM.
On to `COc1ccc2nc3cc(Cl)ccc3c(NCCCN3C(=O)CCSC3c3ccccc3F)c2c1` (configuration not stated), for which the IC50 came out at 2.68 µM in test [1], 35.6 µM in test [2], 4.11 µM in test [3] and 2.29 µM in test [4].
For `COc1ccc2nc3cc(Cl)ccc3c(NCCCN3C(=O)CCSC3c3ccc(C)cc3)c2c1` (configuration not stated) the same measures were 6.97 µM, 5.66 µM, 4.87 µM and 5.52 µM.
As to `COc1ccc2nc3cc(Cl)ccc3c(NCCCN3C(=O)CCSC3c3ccco3)c2c1` (configuration not stated), the IC50 in test [1] was determined as 3.67 µM; in test [2] it was 3.6 µM; in test [3], 3.46 µM; in test [4] it was 3.57 µM.
Regarding `COc1ccc2nc3cc(Cl)ccc3c(NCCCN3C(=O)CCSC3c3ccc(F)cc3)c2c1` (configuration not stated), the IC50 in test [1] is 4.58 µM; in test [2] it was 28.2 µM; in test [3], 5.36 µM; in test [4], 4.97 µM.
Turning to `COc1ccc2nc3cc(Cl)ccc3c(NCCCN3C(=O)CCSC3c3c(Cl)cccc3Cl)c2c1` (configuration not stated), the 50% inhibitory concentration (IC50) in test [1] stood at 1.29 µM; in test [2], 3.84 µM; in test [3] it was 7.54 µM; in test [4], 4.41 µM.
For `COc1ccc2nc3cc(Cl)ccc3c(NCCCN3C(=O)CCSC3c3ccc(Cl)cc3Cl)c2c1` (configuration not stated) the same measures were 3.72 µM, 4.28 µM, 3.07 µM and 1.85 µM.
The matching figures for `COc1ccc2nc3cc(Cl)ccc3c(NCCCN3C(=O)CCSC3c3c(F)cccc3F)c2c1` (configuration not stated): 3.2 µM, 29.3 µM, 4.41 µM and 3.81 µM.
The matching figures for `COc1ccc2nc3cc(Cl)ccc3c(NCCCN3C(=O)CCSC3c3ccccc3Cl)c2c1` (configuration not stated): 19.9 µM, 69.6 µM, 10.8 µM and 15.3 µM.
Take `COc1ccc2nc3cc(Cl)ccc3c(NCCCN3C(=O)CCSC3c3ccnc4ccccc34)c2c1` (configuration not stated): the IC50 in test [1] came out at 10.4 µM; in test [2], 27.1 µM; in test [3], 7.48 µM; in test [4], 8.94 µM.
For the compound `COc1ccc2nc3cc(Cl)ccc3c(NCCCN3C(=O)CCSC3c3ccc(F)cc3F)c2c1` (configuration not stated), the IC50 in test [1] was found to be 3.79 µM; in test [2] it was 5.08 µM; in test [3], 4.54 µM; in test [4] it was 3.39 µM.
The matching figures for `COc1ccc2nc3cc(Cl)ccc3c(NCCCN3C(=O)CCSC3c3ccc([N+](=O)[O-])cc3)c2c1` (configuration not stated): 9.41 µM, 19.5 µM, 4.68 µM and 7.04 µM.
For `COc1ccc2nc3cc(Cl)ccc3c(NCCCN3C(=O)CCSC3c3ccc[nH]3)c2c1` (configuration not stated) the same measures were 4.87 µM, 12.9 µM, 4.56 µM and 1.66 µM.
The matching figures for `COc1ccc2nc3cc(Cl)ccc3c(NCCCN3C(=O)CCSC3c3ccccc3[N+](=O)[O-])c2c1` (configuration not stated): 1.21 µM, 1.83 µM, 0.77 µM and 0.99 µM.
For the compound `COc1ccc2nc3cc(Cl)ccc3c(NCCCN3C(=O)CCSC3c3ccccc3Br)c2c1` (configuration not stated), the IC50 in test [1] came to 38.6 µM; in test [2] it was 15.6 µM; in test [3], 40.1 µM; in test [4] it was 39.3 µM.
Regarding `COc1ccc2nc3cc(Cl)ccc3c(NCCCN3C(=O)CCSC3c3ccncc3)c2c1` (configuration not stated), the IC50 came to 21.6 µM in test [1], 14.6 µM in test [2], 10.8 µM in test [3] and 16.2 µM in test [4].
Consider `COc1ccc2nc3cc(Cl)ccc3c(NCCCN3C(=O)CCSC3c3c(F)cccc3Cl)c2c1` (configuration not stated), for which the IC50 turned out to be 5.19 µM in test [1], 3.1 µM in test [2], 3.44 µM in test [3] and 4.31 µM in test [4].
In the case of `CCN(CC)CCCC(C)Nc1c2ccc(Cl)cc2nc2ccc(OC)cc12` (configuration not stated) [QUINACRINE], the IC50 in test [1] is 3.96 µM; in test [2] it was 4.96 µM; in test [3] it was 3.25 µM; in test [4], 4.19 µM. The result in test [5] was Active.
Consider `COc1ccc2nc3cc(Cl)ccc3c(NCCCN3C(=O)CCSC3c3ccccc3)c2c1` (configuration not stated), for which the IC50 in test [1] was determined as 4.72 µM; in test [2], 9.32 µM; in test [3], 4.07 µM; in test [4], 4.79 µM.
For `COc1ccc2nc3cc(Cl)ccc3c(NCCCN3C(=O)CCSC3c3ccc(Br)cc3)c2c1` (configuration not stated) the same measures were 25.5 µM, 35.8 µM, 37.1 µM and 31.3 µM.
For `COc1ccc2nc3cc(Cl)ccc3c(NCCCN3C(=O)CCSC3c3ccc(N(c4ccccc4)c4ccccc4)cc3)c2c1` (configuration not stated) the same measures were 1.68 µM, 3.11 µM, 3.32 µM and 1.85 µM.
With `COc1ccc2nc3cc(Cl)ccc3c(NCCCN3C(=O)CCSC3c3ccc(Cl)cc3)c2c1` (configuration not stated), the IC50 in test [1] stood at 4.43 µM; in test [2] it was 5.02 µM; in test [3] it was 3.53 µM; in test [4], 3.4 µM.
The matching figures for `CCN(CC)CCCC(C)Nc1ccnc2cc(Cl)ccc12` (configuration not stated) [CHLOROQUINE PHOSPHATE]: 28.6 µM, 76.1 µM, 22.5 µM and 38.4 µM.
The matching figures for `COc1ccc2nc3cc(Cl)ccc3c(NCCCN3C(=O)CCSC3c3ccc(N(C)C)cc3)c2c1` (configuration not stated): 3.56 µM, 13.2 µM, 2.63 µM and 3.09 µM.
